Results as given in PubChem BioAssay.
The source made the active and inactive calls.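 The calls were made as follows, unless noted: active = viability at or below 10% of carrier control in both of two separate runs; inconclusive = viability at or below 10% in only one of the two runs; inactive = the rest.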

What was measured:
[1] = Her2 expression decrease, cell viability multiplex – SKBR3 breast tumor cells, AlphaScreen, ATP viability, primary screen (AID 461;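 active = Her2 level under about 52% in both replicate screens, with viability over 70% of control, limit read from the data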;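 as to Her2 level: lower value means less Her2 protein in the cells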;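 as to viability: percent of carrier control wells set as 100% viability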); conditions: SKBR3 Her2 protein level, 18-24 h, measured here: SKBR3 viability, ATP luminescence, at 10 µM
[2] = biological target: Receptor tyrosine-protein kinase erbB-2 (Homo sapiens) (UniProt P04626); assay: as above; conditions: 18-24 h, at 10 µM, stronger effect = lower value
[3] = reduced viability of SK-BR-3 breast cancer cells – cell-based, 24 h, human, pilot screen (AID 572); conditions: SK-BR-3 viability, CellTiter-Glo luminescence, at 10 µM, stronger effect = lower value;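 also: compound exposure lasted between 18 and 24 h rather than exactly 24 h; 100% = carrier-treated control wells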
[4] = HUVEC growth inhibition – cell-based, human, primary screen (AID 575;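 active = viability at or below 30% in both replicate assays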;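 also: 100% = median of untreated cell wells with 0.1% DMSO on each plate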); conditions: HUVEC proliferation, CellTiter-Glo luminescence, 72 h; at 10 µM; stronger effect = lower value
In short: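 Test system: primary human umbilical vein endothelial cells; medium: endothelial basal medium with 2% FBS plus growth supplements; dosing: 10 µM compound only; times: 72 h treatment at 37 °C; signal: CTG luminescence; read-out: % viability relative to median vehicle-well signal on each plate; control set: vehicle and MePR control wells; plate: 384-well, collagen-coated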

[5] = H69AR cell proliferation blockers – human, duplicate replicates, primary screen (AID 580;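 active = viability at or under a set limit in both replicates, limit being median viability minus 3 SD, cut at about 48% in these data, passing the limit was not always enough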;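 also: 100% = mean luminescence of untreated wells and 0% = no signal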); conditions: H69AR lung tumor cells viability, ATP luminescence, 72 h; at 10 µM; stronger effect = lower value
[6] = MRP1 drug-resistance reversers in H69AR cells – cell-based, doxorubicin co-treatment, pilot screen (AID 601;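 active = viability loss from added drug above about 55%, and viability with drug at most 40%, in both replicates, limit read from the data, passing the limit was not always enough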); conditions: CellTiter-Glo, 72 h, at 10 µM; for differential viability (reversal): stronger effect = higher value
[7] = yeast transport mutant growth inhibition pilot in 384-well plates, post-Golgi transport modulator project (AID 636; in the data active = inhibition above about 31%); conditions: absorbance 615 nm, about 18 h, stronger effect = higher value
[8] = growth suppression of yeast trafficking mutant, preliminary HTS, modulators of trafficking downstream of Golgi apparatus project, 1536-format plate, OD 615 nm (AID 637; in the data active = inhibition above about 30%); conditions: yeast transport mutant growth, absorbance 615 nm, 18 h; stronger effect = higher value
[9] = H69AR cells + 2 uM doxorubicin, measured here: viability with 2 uM doxorubicin, stronger effect = lower value
[10] = H69AR cells, compound alone cytotoxicity

Chain of Receptor tyrosine-protein kinase erbB-2 (Homo sapiens) (P04626 whole entry, looked up): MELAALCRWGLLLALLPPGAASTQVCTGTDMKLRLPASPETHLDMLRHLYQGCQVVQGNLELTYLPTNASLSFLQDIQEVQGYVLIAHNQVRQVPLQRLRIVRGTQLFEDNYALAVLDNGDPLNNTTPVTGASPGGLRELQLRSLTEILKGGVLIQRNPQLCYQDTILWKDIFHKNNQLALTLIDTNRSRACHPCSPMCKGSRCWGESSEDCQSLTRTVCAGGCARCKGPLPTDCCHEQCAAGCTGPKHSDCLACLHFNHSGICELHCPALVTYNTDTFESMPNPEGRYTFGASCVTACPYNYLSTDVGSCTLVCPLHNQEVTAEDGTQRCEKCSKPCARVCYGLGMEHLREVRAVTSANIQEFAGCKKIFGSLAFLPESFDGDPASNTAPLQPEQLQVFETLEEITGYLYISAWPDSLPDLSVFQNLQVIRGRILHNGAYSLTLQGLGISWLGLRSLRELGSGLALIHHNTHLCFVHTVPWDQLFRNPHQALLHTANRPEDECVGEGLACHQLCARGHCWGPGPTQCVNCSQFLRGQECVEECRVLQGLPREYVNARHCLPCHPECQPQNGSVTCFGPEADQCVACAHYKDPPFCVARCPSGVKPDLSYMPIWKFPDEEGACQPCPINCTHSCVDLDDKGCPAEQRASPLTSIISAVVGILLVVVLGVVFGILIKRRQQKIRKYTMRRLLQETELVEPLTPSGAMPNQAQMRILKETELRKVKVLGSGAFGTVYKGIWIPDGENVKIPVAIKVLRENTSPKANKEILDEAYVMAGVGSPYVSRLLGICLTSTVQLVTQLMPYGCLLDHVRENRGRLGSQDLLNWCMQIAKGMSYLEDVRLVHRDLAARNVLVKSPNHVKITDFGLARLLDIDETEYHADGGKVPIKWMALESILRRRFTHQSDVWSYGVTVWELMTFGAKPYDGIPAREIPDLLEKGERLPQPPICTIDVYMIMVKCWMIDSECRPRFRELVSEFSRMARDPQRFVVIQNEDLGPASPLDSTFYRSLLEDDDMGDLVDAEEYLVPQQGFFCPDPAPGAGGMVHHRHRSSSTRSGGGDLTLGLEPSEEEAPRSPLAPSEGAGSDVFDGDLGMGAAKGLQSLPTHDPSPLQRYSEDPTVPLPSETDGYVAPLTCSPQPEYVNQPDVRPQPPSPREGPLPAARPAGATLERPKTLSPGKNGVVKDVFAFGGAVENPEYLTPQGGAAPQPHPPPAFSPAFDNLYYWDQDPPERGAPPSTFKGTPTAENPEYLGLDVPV

| Compound | viability [1] [%] | Her2 level [2] | viability [3] | viability [4] | viability [5] | differential viability (reversal) ([6]; H69AR cells + 2 uM doxorubicin) | viability [6, 9] [%] | viability [6, 10] [%] | inhibition [7] | inhibition [8] |
| --- | --- | --- | --- | --- | --- | --- | --- | --- | --- | --- |
| COc1ccccc1N1CCN(S(=O)(=O)CC23CCC(CC2=O)C3(C)C)CC1 (stereo not given) | 102 | 94% (inactive) | 102% (inactive) | 76.9% (inactive) | 84.5% (inactive) | 0.875% (inactive) | 83.6 | 84.5 | -0.52% (inactive) | -3.67% (inactive) |
| O=C(Nc1cccc2c1CCCC2)C1CCN(c2nnnn2-c2ccccc2)CC1 | 92 | 99% (inactive) | 92% (inactive) | 97.7% (inactive) | 89.2% (inactive) | 5.29% (inactive) | 83.9 | 89.2 | -0.13% (inactive) | -6.45% (inactive) |
| O=C(c1ncc[nH]1)c1ccccc1C(=O)N1CCOCC1 | 118 | 112% (inactive) | 118% (inactive) | 100% (inactive) | 90.3% (inactive) | 3.04% (inactive) | 87.3 | 90.3 | -5.21% (inactive) | 1.75% (inactive) |
| Cc1nnc(SC(=O)N2c3ccccc3Sc3ccccc32)s1 | 114 | 6.5% (active) | 114% (inactive) | 13.2% (active) | 1.79% (active) | 0.105% (inactive) | 1.69 | 1.79 | 54% (active) | 8.67% (inactive) |
| COc1ccc2cc(CN(CCO)C(=O)c3ccc(Br)cc3)c(=O)[nH]c2c1 | 98 | 81.5% (inactive) | 98% (inactive) | 90.2% (inactive) | 110% (inactive) | 19.2% (inactive) | 90.3 | 110 | -4.93% (inactive) | 5.41% (inactive) |
| c1ccc(-c2n[nH]c3ccccc23)cc1 | 118 | 85% (inactive) | 118% (inactive) | 84.9% (inactive) | 103% (inactive) | 11.4% (inactive) | 91.9 | 103 | -3.55% (inactive) | 2.1% (inactive) |
| CN(C(=O)c1ccncc1)C1CC(C)(C)N(O)C(C)(C)C1 | 124 | 96.5% (inactive) | 124% (inactive) | 87.7% (inactive) | 92.3% (inactive) | -1.93% (inactive) | 94.2 | 92.3 | -7.11% (inactive) | -6.36% (inactive) |
| Cc1ccc2[nH]c(=O)c(CN(CCCO)S(=O)(=O)c3c(C)ccc4nsnc34)cc2c1 | 91 | 92.5% (inactive) | 91% (inactive) | 95.1% (inactive) | 96.8% (inactive) | 4.04% (inactive) | 92.8 | 96.8 | -1.18% (inactive) | -4.44% (inactive) |
| COc1ccccc1-c1nnc(SCC(=O)N2CC(C)CC(C)C2)o1 (stereo not given) | 80.5 | 81.5% (inactive) | 80.5% (inactive) | 77.4% (inactive) | 78.1% (inactive) | -5.03% (inactive) | 83.2 | 78.1 | -5% (inactive) | -5% (inactive) |
| CC1(C)OC(=O)N(c2cccnc2)C1(C)O (stereo not given) | 117 | 83% (inactive) | 117% (inactive) | 100% (inactive) | 91.5% (inactive) | 11.6% (inactive) | 80 | 91.5 | -5.6% (inactive) | 3.02% (inactive) |
| COc1cccc(OCCn2ccnc2)c1 | 90.5 | 104% (inactive) | 90.5% (inactive) | 89.6% (inactive) | 89.4% (inactive) | -3.7% (inactive) | 93.1 | 89.4 | -4.93% (inactive) | -9.21% (inactive) |
| Cc1ccc(S(=O)(=O)N(C)c2ccc(OCC(=O)OCc3c(C)noc3C)cc2)cc1 | 92.5 | 97% (inactive) | 92.5% (inactive) | 95.4% (inactive) | 105% (inactive) | 6.56% (inactive) | 98.6 | 105 | -1.71% (inactive) | -10.3% (inactive) |
| Cc1ccc2c(c1)CCCN2C(=O)C1CCCO1 (stereo not given) | 101 | 100% (inactive) | 101% (inactive) | 99.3% (inactive) | 108% (inactive) | 14.6% (inactive) | 93.3 | 108 | -1.97% (inactive) | -6.83% (inactive) |
| CCCc1cc(C(=O)Nc2ccccc2C(=O)OC)no1 | 89.5 | 109% (inactive) | 89.5% (inactive) | 64.7% (inactive) | 89.3% (inactive) | 7.36% (inactive) | 82 | 89.3 | 4.1% (inactive) | 14.5% (inactive) |
| CC(=O)CCc1ccc(OCCCCn2cncn2)cc1 | 113 | 105% (inactive) | 113% (inactive) | 98.2% (inactive) | 92.9% (inactive) | 3.28% (inactive) | 89.6 | 92.9 | -4.94% (inactive) | 1.59% (inactive) |
| CC(=O)c1ccc(NC(=O)c2cc(CC(C)C)on2)cc1 | 93 | 114% (inactive) | 93% (inactive) | 120% (inactive) | 89.2% (inactive) | -1.95% (inactive) | 91.1 | 89.2 | 6.15% (inactive) | -8.67% (inactive) |
